Screening results as filed in PubChem BioAssay.
Thrombin inh: thrombin (human) inhibition; P00734; alpha-thrombin, Boc-VPR-AMC fluorogenic substrate cleavage; 220,000 compounds, 0.26% hits; AID 1046; inhibition, % at 5 µM;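 active means inhibition at or above 40%; inactive means inhibition below 40%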;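 further: 0% = enzyme with no compound and 100% = wells without enzyme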
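System: human alpha-thrombin protein; Compound dosing: one concentration per compound, 5 µM, with 0.2% DMSO; Timing: reaction at room temperature; Technique: AMC fluorescence, 355/460 nm; Controls: enzyme without compound as high, wells lacking enzyme as low.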
FXIa inh: blocks human coagulation factor XIa protease activity. P03951. purified FXIa, Boc-Glu-Ala-Arg-AMC fluorogenic substrate. inhibition, % at 5 µM. 220,000 compounds, 0.14% hits. AID 798;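 active means inhibition of at least 40%; inactive means inhibition below 40%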;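 further: fluorescence of freed AMC excited at 355 nm; 0% = enzyme without compound and 100% = no enzyme blank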
FXIIa inh: inhibitors of human coagulation factor XIIa; inhibition, % at 5 µM; 220,000 compounds, 0.3% hits; purified FXIIa, Boc-QGR-AMC fluorogenic substrate, 2 h; P00748; in the data active means inhibition above about 40%;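 further: 0% = enzyme with no compound and 100% = blank without enzyme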
Target sequence (P00748 20-372 limits assumed): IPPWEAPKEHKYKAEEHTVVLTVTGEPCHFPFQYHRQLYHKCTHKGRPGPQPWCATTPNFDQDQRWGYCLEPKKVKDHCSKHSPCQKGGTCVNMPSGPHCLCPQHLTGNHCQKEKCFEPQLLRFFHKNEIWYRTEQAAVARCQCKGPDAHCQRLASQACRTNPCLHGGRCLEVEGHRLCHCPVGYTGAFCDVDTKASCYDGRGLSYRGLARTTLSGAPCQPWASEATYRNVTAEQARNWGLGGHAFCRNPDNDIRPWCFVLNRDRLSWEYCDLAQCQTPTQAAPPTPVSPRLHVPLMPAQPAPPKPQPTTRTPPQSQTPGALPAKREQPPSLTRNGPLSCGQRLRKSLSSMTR
Target sequence (P00748 373-615 limits assumed): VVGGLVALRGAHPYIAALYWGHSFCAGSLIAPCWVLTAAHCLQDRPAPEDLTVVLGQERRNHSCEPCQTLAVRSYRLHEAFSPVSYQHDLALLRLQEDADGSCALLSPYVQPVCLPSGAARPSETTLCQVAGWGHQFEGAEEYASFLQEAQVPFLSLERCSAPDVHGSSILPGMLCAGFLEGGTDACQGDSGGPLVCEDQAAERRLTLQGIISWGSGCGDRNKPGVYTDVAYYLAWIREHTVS
hK5 inh: blocks human kallikrein 5 protease activity; AID 873; 210,000 compounds, 0.59% hits; Q9Y337; recombinant hK5, fluorogenic AMC substrate cleavage; inhibition, % at 5 µM;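 active means inhibition of 40% or more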;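 further: 0% = enzyme controls without compound and 100% = no-enzyme blanks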
An asterisk follows results filed as active; . = no result given. The list is not random: actives were taken first. Their share in the collection is about 1%.

SMILES	Thrombin inh	FXIa inh	FXIIa inh	hK5 inh
COc1ccccc1-c1cc(-c2ccccc2)nc(SC(C(N)=O)c2ccccc2)c1C#N (stereo not given)	14	20	21	11
CC(C)CNC(=O)Nc1ccc(F)c(Cl)c1	26	52*	30	14
Cc1ccc(NC(=O)Cn2cccc2)cc1C	-4	13	8	-4
CCCCNC(=O)N(c1c(N)n(Cc2ccccc2)c(=O)[nH]c1=O)C1CCCC1	-11	0	8	7
O=C(N/N=C/c1cc([N+](=O)[O-])ccc1O)c1cccc2cc[nH]c12	13	-9	19	60*
Clc1ccc2oc(-c3ccccc3)cc(=NCCCN3CCOCC3)c2c1	52*	10	17	34
O=S(=O)(Cc1ccc(Cl)cc1)N1CCN(Cc2ccccc2)CC1	1	-3	9	-2
O=C1CCC(=O)N1N1C(=O)C2C3c4ccccc4C(c4ccccc43)C2C1=O (stereo not given)	-2	-2	10	0
O=C(NCc1ccc(Cl)cc1)C(=O)N/N=C/c1ccc(Br)cc1	-9	2	3	-2
CC(=O)c1ccc(NC(=O)c2ccc(CNc3c(N4CCCC4)c(=O)c3=O)cc2)cc1	-3	1	11	5
Cc1ccc(S(=O)(=O)N2CCN(CC(=O)N/N=C\c3ccccn3)CC2)cc1	20	-4	9	2
CCN1C(=O)/C(=C/N(C(C)=O)c2ccccc2)N(c2ccccc2)C1=S	76*	9	22	50*
Cc1cc(Br)ccc1NC(=O)CN1C(=O)C2C3CC(c4ccccc4)C(C3)C2C1=O (stereo not given)	0	1	15	-8
COc1cccc(/C(C)=N/NC(=O)Cc2c(C)[nH][nH]c2=O)c1	-5	0	7	-1
Cc1ccc(C)c(C2=CSC3=NCCN23)c1	12	6	18	80*
CCN1CCN(C(=O)c2cnn3c(C(F)F)cc(-c4ccc(C)cc4)nc23)CC1	-5	-6	-3	8
COC(=O)CNC(=O)C(Cc1c[nH]c2ccccc12)NC(=O)OC(C)(C)C (stereo not given)	22	0	18	44*
COc1ccc(-n2c(=O)c(NC(=O)c3ccccc3)c3n(c2=S)CCCCC3)cc1	-12	0	7	2
CC(C)OCCCn1c(=S)[nH]c2cc3c(cc2c1=O)OCO3	44*	19	21	45*
CCOC(=O)C(=CNc1cc(Cl)c(-c2ccco2)c(Cl)c1)C(=O)OCC	-5	5	2	7
CCc1cccc(CC)c1NC(=O)c1cccc(N)c1	46*	-13	4	-20
Cc1ccc(S(=O)(=O)NC(=O)N(C)C2CCCCC2)cc1	-9	-5	0	-7
CC1(C)SC(=S)N(NC(=O)Nc2cccc3ccccc23)C1N(O)C(=O)Nc1ccccc1 (stereo not given)	-5	-6	2	-21
O=C(CSC1CCCCC1)Nc1nccs1	104*	18	27	54*
O=C(N/N=C/c1ccccc1[N+](=O)[O-])C(=O)N1CCCC1	-3	-5	6	2
SMILES	Thrombin inh	FXIa inh	FXIIa inh	hK5 inh
CC(C)c1cc(-c2cc(C(=O)NCc3ccccc3)on2)nc(NCC2CC2)n1	3	6	10	4
O=C(NC1CC1)C1=C[C@@H](c2coc3ccccc3c2=O)C[C@@H](OCCCCO)O1	-6	-1	8	-2
C=CCNC(=O)/C(=C/c1cccc([N+](=O)[O-])c1)NC(=O)c1ccccc1	.	18	10	15
Brc1cccc(/C=N/Nc2nn[nH]n2)c1	18	102*	43*	40
COc1cc(NC(=O)CN(C)S(=O)(=O)c2ccc3c(c2)CCC(=O)N3)cc(OC)c1	-6	-8	-1	49*
CCOC(=O)C1(CC2CCCCO2)CCN(C(=O)Nc2ccccc2)CC1 (stereo not given)	0	1	6	.
COCC(=O)Nc1ccccc1-c1ccccc1	34	45*	30	13
CC(=O)c1[nH]c(C)c(C(C)=O)c1C	8	3	30	47*
COC(=O)c1cc(OC)c(OC)cc1NC(=S)Nc1cc(Cl)ccc1OC	-9	-9	-2	6
CC(C(=O)NCc1ccccn1)N1C(=O)c2ccccc2C1=O (stereo not given)	104*	18	13	34
CCCc1nnc(SCC(=O)N2CCCCC2)n1CC1CCCO1 (stereo not given)	17	0	21	57*
Cc1cc(C(=O)OCC(=O)N2CC(=O)Nc3ccccc32)c(C)n1-c1ccccc1	9	5	10	60*
CCN(CC)CCC(=O)Nc1cccc2c1C(=O)c1ccccc1C2=O	2	3	5	3
Cn1nccc1-c1cc(Cl)cc(Cl)c1O	73*	-8	0	-7
O=C(Nc1ccc(F)cc1)/C(Cl)=C/c1ccccc1	3	-3	-2	-12
O=C(NCc1ccco1)c1ccc2c(c1)CCO2	32	10	52*	53*
C=CCOc1ccc(/C=N/O)cc1Cl	-6	-4	1	-25
O=C(CSc1nnc(CSc2nc3ccccc3s2)o1)NC1CCCCC1	-1	1	-6	14
CCOc1ccccc1NC(C)C(=O)Nc1cc(C(F)(F)F)ccc1N1CCOCC1 (stereo not given)	-5	3	4	1
Fc1ccc(Oc2cnc3ccccc3n2)cc1	95*	-1	10	3
N=C1/C(=C\c2ccc(OC(=O)c3ccco3)cc2)C(=O)N=C2SC=NN12	21	34	30	58*
CCOC(=O)C1CCN(c2ccc(Cl)nn2)CC1	3	-1	0	-13
CCCCc1nc(SCc2ccc([N+](=O)[O-])cc2)n[nH]1	.	18	10	15
Nc1cccc(/C=C/c2ccncc2)c1	0	-1	7	0
Cc1nn(Cc2ccc(C(=O)Nc3nccs3)cc2)c(C)c1Cl	104*	13	25	44*
SMILES	Thrombin inh	FXIa inh	FXIIa inh	hK5 inh
O=C(O)CN1C(=O)/C(=C/c2ccc(N3CCCCC3)o2)SC1=S	8	23	72*	45*
CC(=O)c1ccc(N2C(=O)C3C(C2=O)C(C(=O)c2ccc(Cl)cc2)N2CCCC32)cc1 (stereo not given)	9	12	8	42*
CCC(=O)c1ccccc1OCCSc1nc(C)cc(=O)[nH]1	2	-2	0	146*
O=C(COC(=O)/C=C/c1ccccc1)NCc1ccccc1Cl	-27	-8	4	-3
COc1ccc(C(OC(=O)c2ccco2)C(=O)NC2CCCCC2)cc1OC (stereo not given)	36	8	15	83*
COC(=O)c1sccc1NC(=O)/C=C/c1c(Cl)cccc1Cl	2	22	40*	-6
CC(=O)c1c(N2CCC(C(N)=O)CC2)nc(=S)n(-c2ccccc2)c1C	14	9	22	45*
COc1cc(/C=N/Nc2cc(C)nc(NS(=O)(=O)c3ccccc3)n2)ccc1O	26	67*	37	23
